Laboratory results: ChEMBL document CHEMBL4184322, “Coupling of an Acyl Migration Prodrug Strategy with Bio-activation To Improve Oral Delivery of the HIV-1 Protease Inhibitor Atazanavir” (J Med Chem, 2018)
In brackets after ≈: the same amount, converted by molar mass.

Assays:
[1] = Half life of the compound in 0.1 N aqueous HCl at pH 1 at 37 degC after 24 hrs by UPLC method; type: physicochemical
[2] = Half life in rat hepatocytes at 1 uM after 5 to 120 mins by UPLC-MS/MS method; type: ADME, cell-based, Hepatocyte
[3] = Solubility of the compound in acetate buffer at pH 4 at 25 degC by UPLC method; type: physicochemical
[4] = Half life of the compound in acetate buffer at pH 4 at 37 degC after 24 hrs by UPLC method; type: physicochemical
Rattus norvegicus [5] = assay: Trough concentration in Sprague-Dawley rat assessed as atazanavir at 3 mg/kg, po equiv of atazanavir at 24 hrs by UPLC/MS/MS method; type: ADME, organism-based; settings: in vivo; for concentration: read-out: Cmin; for Cmin: BLD = below limit of detection
[6] = Half life in rat whole blood at 1 uM after 5 to 90 mins by UPLC-MS/MS method; type: ADME, tissue-based
Rattus norvegicus [7] = assay: Oral bioavailability in Sprague-Dawley rat assessed as atazanavir at 3 mg/kg equiv of atazanavir after 0.25 to 24 hrs by UPLC/MS/MS method relative to atazanavir; type: ADME, organism-based; settings: in vivo
Rattus norvegicus [8] = assay: AUClast in Sprague-Dawley rat assessed as atazanavir at 3 mg/kg, po equiv of atazanavir after 0.25 to 24 hrs by UPLC/MS/MS method; type: ADME, organism-based; parameters: time upper 24 hr, dose 3 mg/kg, time lower 0.25 hr, route oral; settings: in vivo
[9] = Solubility of the compound in phosphate buffer at pH 6.5 at 25 degC by UPLC method; type: physicochemical
[10] = Solubility of the compound in 0.1 N aqueous HCl at pH 1 at 25 degC by UPLC method; type: physicochemical
Rattus norvegicus [11] = assay: Tmax in Sprague-Dawley rat assessed as atazanavir at 3 mg/kg, po equiv of atazanavir after 0.25 to 24 hrs by UPLC/MS/MS method; type: ADME, organism-based; settings: in vivo
Rattus norvegicus [12] = assay: Cmax in Sprague-Dawley rat assessed as atazanavir at 3 mg/kg, po equiv of atazanavir after 0.25 to 24 hrs by UPLC/MS/MS method; type: ADME, organism-based; parameters: dose 3 mg/kg, route oral; settings: in vivo
[13] = Half life of the compound in phosphate buffer at pH 6.5 at 37 degC after 24 hrs by UPLC method; type: physicochemical
Rattus norvegicus [14] = assay: Ratio of AUClast in Sprague-Dawley rat at 3 mg/kg, po equiv of atazanavir to AUC in Sprague-Dawley rat assessed as atazanavir at 3 mg/kg, po equiv of atazanavir; type: ADME, organism-based; settings: in vivo
[15] = Efflux ratio of apparent permeability across basolateral to apical over apical to basolateral side in human Caco2 cells; type: ADME, cell-based; settings: Caco-2
[16] = Apparent permeability across apical to basolateral side in human Caco2 cells; type: ADME, cell-based; settings: Caco-2
[17] = Apparent permeability across basolateral to apical side in human Caco2 cells; type: ADME, cell-based; settings: Caco-2
[18] = Half life of the compound in phosphate buffer at pH 7.4 at 37 degC after 24 hrs by UPLC method; type: physicochemical
Rattus norvegicus [19] = assay: Trough concentration in Sprague-Dawley rat assessed as (2S,3S)-3-Amino-1-(2-((S)-2-((methoxycarbonyl)amino)-3,3-dimethylbutanoyl)-1-(4-(pyridin-2-yl)benzyl)hydrazinyl)4-phenylbutan-2-yl (S)-2-((Methoxycarbonyl)amino)-3,3-dimethylbutanoate Dihydrochloride at 3 mg/kg, po equiv of atazanavir at 24 hrs by UPLC/MS/MS method; type: ADME, organism-based; settings: in vivo, read-out: Cmin
Rattus norvegicus [20] = assay: (§1) Cmax in Sprague-Dawley rat assessed as (2S,3S)-3-Amino-1-(2-((S)-2-((methoxycarbonyl)amino)-3,3-dimethylbutanoyl)-1-(4-(pyridin-2-yl)benzyl)hydrazinyl)4-phenylbutan-2-yl (S)-2-((Methoxycarbonyl)amino)-3,3-dimethylbutanoate Dihydrochloride at 3 mg/kg, po equiv of atazanavir after 0.25 to 24 hrs by UPLC/MS/MS method; type: ADME, organism-based; parameters: dose 3 mg/kg, route oral; settings: in vivo
Rattus norvegicus [21] = assay: AUC (0 to 24 hrs) in famotidine treated Sprague-Dawley rat assessed as atazanavir at 10 mg/kg, po equiv of atazanavir by UPLC/MS/MS method; type: ADME, organism-based; parameters: time < 24 hr, dose 10 mg/kg, route oral; settings: in vivo
Method in brief: (§2)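 Rat gastric pH model. Gastric pH was modulated by pretreatment with either pentagastrin or famotidine. Dosing was oral as a suspension in 0.5% methyl cellulose / 99.5% water, with parent AUC0–24 h determined in each arm.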

Rattus norvegicus [22] = assay: as §1, with “Tmax” for “Cmax”; type: ADME, organism-based; settings: in vivo
Rattus norvegicus [23] = assay: AUC (0 to 24 hrs) in pentagastrin treated Sprague-Dawley rat assessed as atazanavir at 10 mg/kg, po equiv of atazanavir by UPLC/MS/MS method; type: ADME, organism-based; parameters: dose 10 mg/kg, time < 24 hr, route oral; settings: in vivo; method in brief: as §2
Rattus norvegicus [24] = assay: as §1, with “AUClast” for “Cmax”; type: ADME, organism-based; parameters: time lower 0.25 hr, dose 3 mg/kg, time upper 24 hr, route oral; settings: in vivo
Rattus norvegicus [25] = assay: AUC (0 to 24 hrs) in Sprague-Dawley rat assessed as atazanavir at 10 mg/kg, po equiv of atazanavir by UPLC/MS/MS method; type: ADME, organism-based; parameters: time < 24 hr, dose 10 mg/kg, route oral; settings: in vivo
Rattus norvegicus [26] = assay: Oral bioavailability in Sprague-Dawley rat assessed as atazanavir at 3 mg/kg equiv of atazanavir after 0.25 to 24 hrs by UPLC/MS/MS method; type: ADME, organism-based; settings: in vivo
[27] = AUC (0 to 24 hrs) in Sprague-Dawley rat at 10 mg/kg, po by UPLC/MS/MS method; type: ADME, organism-based; parameters: dose 10 mg/kg, time < 24 hr, route oral; settings: in vivo
Rattus norvegicus [28] = assay: Cmax in Sprague-Dawley rat at 3 mg/kg, po after 0.25 to 24 hrs by UPLC/MS/MS method; type: ADME, organism-based; parameters: dose 3 mg/kg, route oral; settings: in vivo
[29] = Tmax in Sprague-Dawley rat at 3 mg/kg, po after 0.25 to 24 hrs by UPLC/MS/MS method; type: ADME, organism-based; settings: in vivo
[30] = AUC (0 to 24 hrs) in pentagastrin treated Sprague-Dawley rat at 10 mg/kg, po by UPLC/MS/MS method; type: ADME, organism-based; parameters: dose 10 mg/kg, time < 24 hr, route oral; settings: in vivo
Method in brief: (§3)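 Rat gastric-pH model: gastric pH raised with famotidine or lowered with pentagastrin before oral dosing […] as a suspension in 0.5% methyl cellulose / 99.5% water; plasma atazanavir (parent) AUC0–24 h determined.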

Rattus norvegicus [31] = assay: AUClast in Sprague-Dawley rat at 3 mg/kg, po after 0.25 to 24 hrs by UPLC/MS/MS method; type: ADME, organism-based; parameters: time 0.25-24 hr, dose 3 mg/kg, route oral; settings: in vivo
[32] = AUC (0 to 24 hrs) in famotidine treated Sprague-Dawley rat at 10 mg/kg, po by UPLC/MS/MS method; type: ADME, organism-based; parameters: dose 10 mg/kg, time < 24 hr, route oral; settings: in vivo; method in brief: as §3
Rattus norvegicus [33] = assay: Ratio of AUC in pentagastrin treated Sprague-Dawley rat at 10 mg/kg, po to AUC in famotidine treated Sprague-Dawley rat at 10 mg/kg, po; type: ADME, organism-based; settings: in vivo
Method in brief: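 Oral suspension in 0.5% methyl cellulose / 99.5% water, given to rats whose gastric pH was modulated by pretreatment with pentagastrin or famotidine.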

[34] = Oral bioavailability in Sprague-Dawley rat at 3 mg/kg after 0.25 to 24 hrs by UPLC/MS/MS method; type: ADME, organism-based; settings: in vivo
[35] = Trough concentration in Sprague-Dawley rat at 3 mg/kg, po at 24 hrs by UPLC/MS/MS method; type: ADME, organism-based; settings: in vivo, read-out: Cmin

SMILES | half-life [1] | half-life at 1 µM [2] | solubility [3] | half-life [4] | concentration (Rattus norvegicus [5]) | half-life at 1 µM [6] | F (Rattus norvegicus [7]) | AUClast (Rattus norvegicus [8]) | solubility [9] | solubility [10] | Tmax (Rattus norvegicus [11]) | Cmax (Rattus norvegicus [12]) | half-life [13] | Ratio AUC (Rattus norvegicus [14]) | efflux ratio [15] | Papp A→B [16] | Papp B→A [17] | Cmin (Rattus norvegicus [5]) | other results
COC(=O)N[C@H](C(=O)NN(Cc1ccc(-c2ccccn2)cc1)C[C@H](OC(=O)[C@@H](NC(=O)OC)C(C)(C)C)[C@H](Cc1ccccc1)NC(=O)OCc1oc(=O)oc1C)C(C)(C)C | > 500 h | < 0.0833 h | < 1 µg/mL | > 500 h | 0.3 nM | < 0.0833 h | 10.1% | 0.194 µM·h | < 1 µg/mL | > 1800 µg/mL | 1.3 h | 180 nM | 120 h | 0.1 | – | – | – | – | –
COC(=O)N[C@H](C(=O)NN(Cc1ccc(-c2ccccn2)cc1)C[C@H](OC(=O)[C@@H](NC(=O)OC)C(C)(C)C)[C@H](Cc1ccccc1)NC(=O)OC(OC(=O)[C@H](N)C(C)C)C(C)C)C(C)(C)C.Cl.Cl (stereo partly specified) | > 500 h | 0.883 h | > 1430 µg/mL | > 500 h | 0.3 nM | > 2 h | 8.7% | 0.167 µM·h | 27 µg/mL | > 500 µg/mL | 2.3 h | 37 nM | 215 h | 50.5 | > 5 | < 1.5 ×10⁻⁶ cm/s | 7.3 ×10⁻⁶ cm/s | – | –
COC(=O)N[C@H](C(=O)NN(Cc1ccc(-c2ccccn2)cc1)C[C@H](OC(=O)[C@@H](NC(=O)OC)C(C)(C)C)[C@H](Cc1ccccc1)NC(=O)OCOC(=O)[C@@H](N)C(C)C)C(C)(C)C.Cl.Cl | > 500 h | < 0.0833 h | > 1500 µg/mL | 334 h | – | 0.333 h | 4.3% | 0.083 µM·h | – | > 1800 µg/mL | 0.4 h | 56 nM | 6.6 h | – | – | – | – | Bld | half-life [18]: 1.8 h
COC(=O)N[C@H](C(=O)NN(Cc1ccc(-c2ccccn2)cc1)C[C@H](OC(=O)[C@@H](NC(=O)OC)C(C)(C)C)[C@H](Cc1ccccc1)NC(=O)OC(OC(=O)[C@@H](N)C(C)C)C(C)C)C(C)(C)C.Cl.Cl (stereo partly specified) | > 500 h | 0.933 h | 120 µg/mL | > 500 h | 4.5 nM | > 2 h | 75.3% | 1.446 µM·h | 10 µg/mL | > 1100 µg/mL | 1.7 h | 310 nM | 108 h | 3.4 | > 8 | < 1.5 ×10⁻⁶ cm/s | 11.4 ×10⁻⁶ cm/s | – | concentration (Rattus norvegicus [19]): 2 nM; Cmax (Rattus norvegicus [20]): 124 nM; AUC (Rattus norvegicus [21]): 1.275 µM·h; Tmax (Rattus norvegicus [22]): 1.7 h; AUC (Rattus norvegicus [23]): 1.332 µM·h; AUClast (Rattus norvegicus [24]): 0.579 µM·h; AUC (Rattus norvegicus [25]): 2.093 µM·h
COC(=O)N[C@H](C(=O)N[C@@H](Cc1ccccc1)[C@H](CN(Cc1ccc(-c2ccccn2)cc1)NC(=O)[C@@H](NC(=O)OC)C(C)(C)C)OC(=O)[C@@H](N)C(C)C)C(C)(C)C.Cl.Cl | – | – | – | – | – | – | – | – | – | – | – | 10 nM | – | – | – | – | – | Bld | F (Rattus norvegicus [26]): 2.2%
COC(=O)N[C@H](C(=O)N[C@@H](Cc1ccccc1)[C@@H](O)CN(Cc1ccc(-c2ccccn2)cc1)NC(=O)[C@@H](NC(=O)OC)C(C)(C)C)C(C)(C)C [ATAZANAVIR] | > 500 h | 0.467 h | < 1 µg/mL | > 500 h | – | > 2 h | – | – | < 1 µg/mL | 1690 µg/mL (≈ 2400 µM) | – | – | > 500 h | – | > 31 | – | 47 ×10⁻⁶ cm/s | – | AUC(0-t) at 24 h [27]: 0.24 µM·h; Cmax (Rattus norvegicus [28]): 266 nM; Tmax [29]: 0.5 h; AUC(0-t) at 24 h [30]: 2.46 µM·h; AUClast (Rattus norvegicus [31]): 0.384 µM·h; AUC(0-t) at 24 h [32]: 0.005 µM·h; Ratio AUC (Rattus norvegicus [33]): 492; bioavailability [34]: 20%; concentration at 24 h [35]: 0.25 nM
COC(=O)N[C@H](C(=O)NN(Cc1ccc(-c2ccccn2)cc1)C[C@H](OC(=O)[C@@H](NC(=O)OC)C(C)(C)C)[C@@H](N)Cc1ccccc1)C(C)(C)C.Cl.Cl | 376 h | 1.32 h | > 400 µg/mL | 334 h | – | > 2 h | 0.83% | 0.016 µM·h | – | > 900 µg/mL | 0.4 h | 8 nM | 6.6 h | 4.9 | 15 | 2.3 ×10⁻⁶ cm/s | 34.8 ×10⁻⁶ cm/s | Bld | –
